Experimental data as given in ChEMBL document CHEMBL1124727, “Neuronal mapping of the heart with 6-[18F]fluorometaraminol” (1990).

How the values were obtained:
Canis familiaris [1] = test: Tissue concentration in dog liver after iv administration; assay type: functional, Canis lupus familiaris
Method in brief: (§1)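 Mongrel dogs (two female, 15.0 and 18.6 kg, 0.45 mCi; two male, 2.0 mCi) given FMR as iv cephalic-vein bolus in 2.0 mL sterile 0.15 M acetate buffer, pH 4.5. Killed 1 h later by iv pentobarbital; tissues washed in saline, blotted, weighed, gamma counted 1 min. Expressed as % kg dose/g, N = 4 (muscle, pancreas, kidney N = 2).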

Canis familiaris [2] = test: Tissue concentration in dog adrenal medulla after iv administration; assay type: functional, Canis lupus familiaris; method in brief: as §1
Canis familiaris [3] = test: Tissue concentration in dog blood after iv administration; assay type: functional, Canis lupus familiaris; method in brief: as §1
Canis familiaris [4] = test: Tissue concentration in dog heart after iv administration; assay type: functional, Canis lupus familiaris
Canis familiaris [5] = test: Tissue concentration in dog left ventricle to blood ratio after iv administration; assay type: functional, Canis lupus familiaris; method in brief: as §1
Canis familiaris [6] = test: Tissue concentration in dog lung after iv administration; assay type: functional, Canis lupus familiaris; method in brief: as §1
Canis familiaris [7] = test: Tissue concentration in dog spleen after iv administration; assay type: functional, Canis lupus familiaris; method in brief: as §1
Canis familiaris [8] = test: Tissue concentration in dog thyroid after iv administration; assay type: functional, Canis lupus familiaris, Thyroid gland
Canis familiaris [9] = organism: Canis familiaris; test: Concentration of Endogenous NE and FMR from Midbasal Slices of Phenol-Treated Canine in anterior wall; assay type: functional, organism-based; details: Canis lupus familiaris
Method in brief: (§2)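 Phenol-painted (88% phenol in ethanol, epicardial LV anterior wall near LAD) dogs, 4–7 days post surgery; sacrificed 1 h after iv FMR by pentobarbital/KCl overdose. Midbasal LV slices cut into radial segments, gamma counted; homogenized in cold 0.4 M perchloric acid, NE by HPLC-fluorescence. FMR normalized to highest-activity segment = 100%. Three lowest contiguous segments per slice averaged versus opposed segments; Student's t test.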

Canis familiaris [10] = organism: Canis familiaris; test: Concentration of Endogenous NE and FMR from Midbasal Slices of Phenol-Treated Canine in posterior wall; assay type: functional, organism-based; details: Canis lupus familiaris; method in brief: as §2
Rattus norvegicus [11] = test: Neuronal selectivity expressed as Concentration in blood after iv administration in rat, pretreated with 6-hydroxydopamine (control = 0.065+/-0.005); assay type: functional, organism-based; details: tested as the 3H-labelled form
Rattus norvegicus [12] = test: Neuronal selectivity expressed as Concentration in spleen after iv administration in rat, pretreated with 6-hydroxydopamine (control = 0.85+/-0.005); assay type: functional, organism-based; details: tested as the 3H-labelled form
Rattus norvegicus [13] = test: Neuronal selectivity expressed as Concentration in left atrium after iv administration in rat, pretreated with 6-hydroxydopamine (control =4.75+/-0.28); details: Cardiac atrium, tested as the 3H-labelled form
Rattus norvegicus [14] = test: Neuronal selectivity expressed as Concentration in rigt atrium after iv administration in rat, pretreated with 6-hydroxydopamine (control = 4.86+/-0.68); details: Cardiac atrium, tested as the 3H-labelled form
Rattus norvegicus [15] = test: Neuronal selectivity expressed as Concentration in left ventricle after iv administration in rat, pretreated with 6-hydroxydopamine (control = 4.10+/-0.23); details: Heart left ventricle, tested as the 3H-labelled form
Rattus norvegicus [16] = test: Neuronal selectivity expressed as Concentration in right ventricle after iv administration in rat, pretreated with 6-hydroxydopamine (control = 4.86+/-0.24); details: Heart right ventricle, tested as the 3H-labelled form
Rattus norvegicus [17] = test: Neuronal selectivity expressed as Concentration in spleen after iv administration in rat, pretreated with 6-hydroxydopamine (control = 1.88+/-0.25); assay type: functional, organism-based
Rattus norvegicus [18] = test: Neuronal selectivity expressed as Concentration in blood after iv administration in rat, pretreated with 6-hydroxydopamine (control = 0.062+/-0.012); assay type: functional, organism-based
Rattus norvegicus [19] = test: Neuronal selectivity expressed as Concentration in left atrium after iv administration in rat, pretreated with 6-hydroxydopamine (control = 5.26+/-0.43); assay type: functional, organism-based; details: Cardiac atrium
Rattus norvegicus [20] = test: Neuronal selectivity expressed as Concentration in left ventricle after iv administration in rat, pretreated with 6-hydroxydopamine (control = 5.38+/-0.39); assay type: functional, organism-based; details: Heart left ventricle
Rattus norvegicus [21] = test: Neuronal selectivity expressed as Concentration in right atrium after iv administration in rat, pretreated with 6-hydroxydopamine (control = 5.19+/-0.14); assay type: functional, organism-based; details: Cardiac atrium
Rattus norvegicus [22] = test: Neuronal selectivity expressed as Concentration in right ventricle after iv administration in rat, pretreated with 6-hydroxydopamine (control = 6.10+/-0.45); assay type: functional, organism-based; details: Heart right ventricle
Canis familiaris [23] = test: Tissue concentration in dog blood 24 hr after iv administration; assay type: functional, Canis lupus familiaris
Method in brief: (§3)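 Dogs (one to three per time point) received bolus cephalic vein injection of 92–100 μCi ³H tracer in 2.0 mL sterile acetate buffer pH 4.5; sacrificed 30 min or 24 h later by iv sodium pentobarbital. Duplicate organ samples oxidized and liquid-scintillation counted with background/efficiency correction; % kg dose/g ± SEM; heart ratio uses left ventricle/blood.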

Canis familiaris [24] = test: Tissue concentration in dog heart 0.5 hr after iv administration; assay type: functional, Canis lupus familiaris; method in brief: as §3
Canis familiaris [25] = test: Tissue concentration in dog heart 24 hr after iv administration; assay type: functional, Canis lupus familiaris; method in brief: as §3
Canis familiaris [26] = test: Tissue concentration in dog left ventricle to blood ratio 0.5 hr after iv administration; assay type: functional, Canis lupus familiaris; method in brief: as §3
Canis familiaris [27] = test: Tissue concentration in dog liver 24 hr after iv administration; assay type: functional, Canis lupus familiaris; method in brief: as §3
Canis familiaris [28] = test: Tissue concentration in dog lung 0.5 hr after iv administration; assay type: functional, Canis lupus familiaris; method in brief: as §3
Canis familiaris [29] = test: Tissue concentration in dog lung 24 hr after iv administration; assay type: functional, Canis lupus familiaris; method in brief: as §3
Canis familiaris [30] = test: Tissue concentration in dog spleen 0.5 hr after iv administration; assay type: functional, Canis lupus familiaris; method in brief: as §3
Canis familiaris [31] = test: Tissue concentration in dog spleen 24 hr after iv administration; assay type: functional, Canis lupus familiaris; method in brief: as §3
Rattus norvegicus [32] = organism: Rattus norvegicus; test: Percente change in thallium-201 concentration in left atrium of sympathectomized rat, pretreated with 6-hydroxydopamine; assay type: functional, Cardiac atrium
Method in brief: (§4)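 Female Sprague-Dawley rats (200–300 g) given 6-hydroxydopamine HBr 100 mg/kg ip, freshly made in saline, 5 days before tracer; controls got vehicle. Thallium-201 (23–28 μCi) iv via femoral vein; decapitated 90 min later; tissue radioactivity counted; N = 6. Value is % change in treated versus control tissue concentration.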

Rattus norvegicus [33] = organism: Rattus norvegicus; test: Percent change in thallium-201 concentration in left ventricle of sympathectomized rat, pretreated with 6-hydroxydopamine; assay type: functional, Heart left ventricle
Method in brief: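 Blood-perfusion check in rats under same 6-hydroxydopamine protocol (100 mg/kg ip, 5 days before tracer): thallium-201 23–28 μCi iv via femoral vein, decapitation 90 min later, N = 6; percent change in tissue radioactivity of treated versus control rats.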

Rattus norvegicus [34] = organism: Rattus norvegicus; test: Percent change in thallium-201 concentration in right atrium of sympathectomized rat, pretreated with 6-hydroxydopamine; assay type: functional, Cardiac atrium; method in brief: as §4
Rattus norvegicus [35] = organism: Rattus norvegicus; test: Percent change in thallium-201 concentration in spleen of sympathectomized rat, pretreated with 6-hydroxydopamine; assay type: functional
Canis familiaris [36] = test: Tissue concentration in dog left ventricle to blood ratio 24 hr after iv administration; assay type: functional, Canis lupus familiaris; method in brief: as §3
Rattus norvegicus [37] = organism: Rattus norvegicus; test: Percent change in [3H]metaraminol concentration in blood of sympathectomized rat, pretreated with 6-hydroxydopamine
Rattus norvegicus [38] = organism: Rattus norvegicus; test: Percent change in [3H]metaraminol concentration in right ventricle of sympathectomized rat, pretreated with 6-hydroxydopamine

CC(N)C(O)c1cc(O)ccc1I (stereo not drawn)
[3H] concentration (Canis familiaris [1]): 0.49 % kg dose g-1
[3H] concentration (Canis familiaris [2]): 0.2 % kg dose g-1
[3H] concentration (Canis familiaris [3]): 0.05 % kg dose g-1
[3H] concentration (Canis familiaris [4]): 0.05 % kg dose g-1
[3H] concentration (Canis familiaris [5]): 1 % kg dose g-1
[3H] concentration (Canis familiaris [6]): 0.26 % kg dose g-1
[3H] concentration (Canis familiaris [7]): 0.08 % kg dose g-1
[3H] concentration (Canis familiaris [8]): 0.06 % kg dose g-1

NC[C@H](O)c1ccc(O)c(O)c1
Concentration (Canis familiaris [9]): 303 ng/g
Concentration (Canis familiaris [10]): 1460 ng/g
Concentration (Rattus norvegicus [11]): 0.052 % dose g-1
Concentration (Rattus norvegicus [12]): 0.25 % dose g-1
Concentration (Rattus norvegicus [13]): 0.39 % dose g-1
Concentration (Rattus norvegicus [14]): 0.29 % dose g-1
Concentration (Rattus norvegicus [15]): 0.6 % dose g-1
Concentration (Rattus norvegicus [16]): 0.41 % dose g-1

C[C@H](N)[C@H](O)c1cccc(O)c1 (stereo in doubt; form 2)
Concentration (Rattus norvegicus [17]): 0.46 % dose g-1
Concentration (Rattus norvegicus [18]): 0.158 % dose g-1
Concentration (Rattus norvegicus [19]): 0.75 % dose g-1
Concentration (Rattus norvegicus [20]): 1.05 % dose g-1
Concentration (Rattus norvegicus [21]): 0.86 % dose g-1
Concentration (Rattus norvegicus [22]): 1.32 % dose g-1

C[C@H](N)[C@H](O)c1cccc(O)c1 (stereo in doubt; form 2) [METARAMINOL]
[3H] concentration (Canis familiaris [23]): 0.009 % kg dose g-1
[3H] concentration (Canis familiaris [24]): 0.72 % kg dose g-1
[3H] concentration (Canis familiaris [25]): 0.51 % kg dose g-1
[3H] concentration (Canis familiaris [26]): 24
[3H] concentration (Canis familiaris [27]): 0.17 % kg dose g-1
[3H] concentration (Canis familiaris [28]): 0.13 % kg dose g-1
[3H] concentration (Canis familiaris [29]): 0.05 % kg dose g-1
[3H] concentration (Canis familiaris [30]): 0.88 % kg dose g-1
[3H] concentration (Canis familiaris [31]): 0.73 % kg dose g-1
Change (Rattus norvegicus [32]): -86%
Change (Rattus norvegicus [33]): -86%
Change (Rattus norvegicus [34]): -83%
Change (Rattus norvegicus [35]): -76%
[3H] concentration (Canis familiaris [36]): 57
Change (Rattus norvegicus [37]): 155%
Change (Rattus norvegicus [38]): -80%
